From publication PMC5074691 (Cell reports, 2016)

Assays:
Widom 601 DNA = assay: EMSA with Widom 601 DNA; assay type: binding; conditions: 1 to 20 molar excess protein; 601 DNA (3 pM); 20 mM Tris-HCl pH 7.5, 150 mM NaCl, 2 mM DTT; 1 h, room temperature
How it was run: (§1)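 MORC3 His-ATPase (aa 1–392, E. coli-expressed, Ni-NTA purified) is titrated onto the nucleic acid substrate; for 601 DNA, His-ATPase-CW (aa 1–455) is also tested. Mixtures run on 5% polyacrylamide gels in 0.2x TB at 150 V for 1 h on ice, then are stained with ethidium bromide and imaged.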

[1] = system: reconstituted nucleosome core particles (NCPs); assay: EMSA with nucleosome core particles; assay type: binding; conditions: 1 to 20 molar excess protein; NCPs (3 pM); 20 mM Tris-HCl pH 7.5, 150 mM NaCl, 2 mM DTT; 1 h, room temperature
How it was run: as §1

MORC3-CW E453A = assay: 1H,15N TROSY/HSQC NMR titration and competition on MORC3-CW E453A; assay type: binding, human
MORC3 His-ATPase-CW = assay: ATPase assay; assay type: biochemical, human; conditions: with DNA
How it was run: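 Human MORC3 His-ATPase-CW (aa 1–455), expressed in E. coli Rosetta2(DE3) pLysS, Ni-NTA purified in HEPES buffers, used at 1.5–3.0 μM. Run 20 min at 22 °C or 30 min at 30 °C, read at A360. SD from ≥3 experiments (two at 30 °C).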

Molecule | DNA binding by EMSA (Widom 601 DNA) | NCP binding by EMSA [1] | chemical shift perturbation / complex formation in TROSY (MORC3-CW E453A; 10 mM HEPES pH 7.4, 100 mM NaCl, 1 mM TCEP, 7% D2O, 298K) | displacement of H3K4me0 from CW E453A:H3K4me0 complex (MORC3-CW E453A; His-ATPase titrated into CW E453A:H3K4me0 (1:4), 10 mM HEPES pH 7.4) | effect of linked CW on rate of hydrolysis in the presence of DNA (MORC3 His-ATPase-CW)
His-ATPase: His-tagged isolated ATPase domain of MORC3 (aa 1-392) (protein, left off: His tag, end not stated, kept) MAAQPPRGIRLSALCPKFLHTNSTSHTWPFSAVAELIDNAYDPDVNAKQIWIDKTVINDHICLTFTDNGNGMTSDKLHKMLSFGFSDKVTMNGHVPVGLYGNGFKSGSMRLGKDAIVFTKNGESMSVGLLSQTYLEVIKAEHVVVPIVAFNKHRQMINLAESKASLAAILEHSLFSTEQKLLAELDAIIGKKGTRIIIWNLRSYKNATEFDFEKDKYDIRIPEDLDEITGKKGYKKQERMDQIAPESDYSLRAYCSILYLKPRMQIILRGQKVKTQLVSKSLAYIERDVYRPKFLSKTVRITFGFNCRNKDHYGIMMYHRNRLIKAYEKVGCQLRANNMGVGVVGIIECNFLKPTHNKQDFDYTNEYRLTITALGEKLNDYWNEMKVKKNTE | resulted in a shift of the DNA and/or NCP bands | resulted in a shift of the DNA and/or NCP bands | Substantial chemical shift perturbations | could not efficiently displace H3K4me0 | –
His-ATPase-CW: MORC3 construct harboring linked ATPase and CW domains (aa 1-455), His-tagged (protein, left off: His tag, end not stated, kept) MAAQPPRGIRLSALCPKFLHTNSTSHTWPFSAVAELIDNAYDPDVNAKQIWIDKTVINDHICLTFTDNGNGMTSDKLHKMLSFGFSDKVTMNGHVPVGLYGNGFKSGSMRLGKDAIVFTKNGESMSVGLLSQTYLEVIKAEHVVVPIVAFNKHRQMINLAESKASLAAILEHSLFSTEQKLLAELDAIIGKKGTRIIIWNLRSYKNATEFDFEKDKYDIRIPEDLDEITGKKGYKKQERMDQIAPESDYSLRAYCSILYLKPRMQIILRGQKVKTQLVSKSLAYIERDVYRPKFLSKTVRITFGFNCRNKDHYGIMMYHRNRLIKAYEKVGCQLRANNMGVGVVGIIECNFLKPTHNKQDFDYTNEYRLTITALGEKLNDYWNEMKVKKNTEYPLNLPVEDIQKRPDQTWVQCDACLKWRKLPDGMDQLPEKWYCSNNPDPQFRNCEVPEEPEDE | impaired | – | – | – | considerably decreased the rate of hydrolysis in the presence of DNA
